Laboratory results as given in article PMC12219203 (Nature Communications, 2025).
Values belong to the molecule of their own block, whether it stands above or below them.

Key:
NOD1 = NOD1 (Homo sapiens, UniProt Q9Y239); experiment: HEK-Blue NOD1 SEAP reporter assay; type: cell-based; details: GM, M 20 μM; 18 h
In short: (§1)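 HEK-Blue hNod1 or hNod2 cells were seeded at 50,000 cells/well in DMEM/10% FBS without selection antibiotics and stimulated at once for 18 h (n = 3). Supernatant was mixed 1:4 with Quanti-Blue and incubated 6 h at 37 °C, and absorbance was read at 620 nm. Values were blanked against water-treated wells, and the respective parental Null cell readouts were subtracted.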

[1] = system: WT bone-marrow-derived macrophages (BMDMs); experiment: Cytokine gene expression in WT BMDMs; type: cell-based, mouse; details: GM 2-8 mM, M 8 mM
In short: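 Marrow was flushed from the femur and tibia of female SPF C57BL/6J mice and red cells were lysed (NH4Cl/KHCO3). Cells at 200,000 cells/mL were differentiated for 6 days in IMDM with 20 ng/mL GM-CSF or 10% L929 supernatant, then switched to serum-free IMDM. Test compounds were added for 24 h (n = 3). Cytokine transcripts were measured by RT-qPCR (2-ΔΔCt, normalised to β-act).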

RAW264.7 cells = experiment: Cytokine expression in RAW264.7 macrophages; type: cell-based, mouse; details: GM 1-4 mM, M 4 mM, 24 h
In short: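 RAW264.7 cells were kept in high-glucose IMDM with HEPES, 5% heat-inactivated FBS and penicillin/streptomycin at 37 °C, 5% CO2. They were exposed to test compounds for 24 h (n = 4). Total RNA was extracted with a column kit, and TNF-α and IL-6 transcripts were quantified by RT-qPCR using the 2-ΔΔCt method, normalised to β-act.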

NOD2 = experiment: HEK-Blue NOD2 SEAP reporter assay; type: cell-based, human; details: MDP, M-AE 200 nM; GM, M 20 μM; 18 h
In short: as §1

Tlr4-/- BMDMs = experiment: Cytokine secretion by Tlr4-/- BMDMs; type: cell-based, mouse; details: ELISA, 24 h; GM 4 mM, MDP 0.4 mM, LPS 100 ng/mL, CpG 100 nM
In short: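 Murine BMDMs were differentiated 6 days in complete medium with 20 ng/mL GM-CSF or 10% L929 supernatant, then switched to serum-free IMDM and stimulated 24 h. Mouse TNF-α and IL-6 in culture supernatants were quantified by sandwich ELISA. Samples were prediluted in 1% BSA in PBS, pH 7.4, where needed.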

RAW-Dual cells = experiment: TNF-α secretion by RAW-Dual WT cells, with or without TLR inhibitors; type: cell-based, mouse; details: inhibitor 10 μM, 1 h pre-incubation, then GM 2 mM, 24 h; ELISA
In short: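 RAW-Dual cells were seeded at 100,000 cells/well and pre-incubated 1 h with 10 μM TLR2 (CU_CPT22), TLR4 (TAK-242) or TLR7/9 (AT791) inhibitor. They were then stimulated with 2 mM test compound for 24 h. Supernatants were cleared at 16,000 × g and TNF-α was measured by sandwich ELISA.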

Incubation with 10% FBS = type: in vitro ADME, bovine; details: 37 C, 16 h, LC-MS

NOD1, sequence (Q9Y239 whole entry): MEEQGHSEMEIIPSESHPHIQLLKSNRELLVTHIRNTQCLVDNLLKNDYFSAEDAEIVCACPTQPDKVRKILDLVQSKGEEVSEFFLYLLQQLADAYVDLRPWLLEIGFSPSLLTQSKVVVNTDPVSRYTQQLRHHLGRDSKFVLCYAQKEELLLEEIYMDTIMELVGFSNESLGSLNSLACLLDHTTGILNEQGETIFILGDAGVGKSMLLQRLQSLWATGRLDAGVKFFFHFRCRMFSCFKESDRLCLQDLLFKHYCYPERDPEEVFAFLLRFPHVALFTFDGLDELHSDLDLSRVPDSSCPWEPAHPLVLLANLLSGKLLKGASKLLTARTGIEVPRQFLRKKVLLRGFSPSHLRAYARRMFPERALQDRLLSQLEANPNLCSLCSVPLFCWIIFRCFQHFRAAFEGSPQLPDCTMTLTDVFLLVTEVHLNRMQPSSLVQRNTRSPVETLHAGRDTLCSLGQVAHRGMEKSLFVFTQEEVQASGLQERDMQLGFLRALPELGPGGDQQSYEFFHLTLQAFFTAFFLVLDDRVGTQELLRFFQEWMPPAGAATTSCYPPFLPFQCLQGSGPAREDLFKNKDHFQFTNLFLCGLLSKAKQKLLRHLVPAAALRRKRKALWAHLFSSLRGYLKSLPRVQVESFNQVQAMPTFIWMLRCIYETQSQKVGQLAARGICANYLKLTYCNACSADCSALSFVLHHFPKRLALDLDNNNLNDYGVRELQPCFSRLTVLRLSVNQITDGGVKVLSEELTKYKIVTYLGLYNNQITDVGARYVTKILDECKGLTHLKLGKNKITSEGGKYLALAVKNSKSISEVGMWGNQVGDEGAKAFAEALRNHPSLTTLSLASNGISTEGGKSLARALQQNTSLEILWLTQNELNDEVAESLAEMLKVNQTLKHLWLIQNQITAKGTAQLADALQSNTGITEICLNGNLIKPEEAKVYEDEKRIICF

NOD1 activation in HEK-Blue reporter cells (in words) (NOD1): unable to activate NOD1/2
Molecule: CC(=O)N[C@H]1C(O)O[C@H](CO)[C@@H](O)[C@@H]1O[C@H](C)C(=O)O (some centres unmarked) [M, N-acetylmuramic acid, reference compound]
Immuno-stimulatory activity (TNF-α, IL-6) in BMDMs (in words) [1]: less potent
Immuno-stimulatory activity (TNF-α, IL-6) in RAW264.7 (in words) (RAW264.7 cells): less potent
NOD2 activation in HEK-Blue reporter cells (in words) (NOD2): unable to activate NOD1/2

Molecule: CC(=O)N[C@H]1C(O)O[C@H](CO)[C@@H](O)[C@@H]1O[C@H](C)C(=O)N[C@@H](C)C(=O)N[C@H](CCC(=O)O)C(=O)O (some centres unmarked) [M-AE]
NOD2 activation in HEK-Blue reporter cells (in words) (NOD2): potent NOD2 activation similar to the model ligand MDP

Molecule: CC(=O)N[C@H]1C(O)O[C@H](CO)[C@@H](O)[C@@H]1O[C@H](C)C(=O)N[C@@H](C)C(=O)N[C@H](CCC(=O)O)C(N)=O (stereo partly drawn) [MDP, N-acetylmuramyl-L-Ala-D-isoGln, reference compound]
TNF-α and IL-6 production in Tlr4-/- BMDMs (in words) (Tlr4-/- BMDMs): still trigger comparable proinflammatory cytokine production

Molecule: CCOC(=O)C1=CCCC[C@H]1S(=O)(=O)Nc1ccc(F)cc1Cl [TAK-242]
Effect of TLR inhibitor on GM-triggered TNF-α production (RAW-Dual cells): suppressed GM-triggered TNF-α production

Molecule: M-AEKAA
Degradation on incubation with 10% FBS (Incubation with 10% FBS): reliably yields the expected degradation products: M and AEKAA
